Screening results deposited in PubChem by several laboratories.
The list is not random: actives were taken first. Their share in the collection is about 2.5%.
NadD inh: blocks S. aureus nicotinate mononucleotide adenylyltransferase | purified NadD enzyme, colorimetric absorbance read-out | inhibition, % at 20 µM | 0.78% of 360,000 active; in the data active means inhibition above about 26%
ABHD5-PLIN5 inh: inhibitors of human ABHD5-perilipin-5 interaction; Q00G26+Q8WTS1; Split G. princeps luciferase complementation, luminescence, 4 h; inhibition, % at 4 µM; 0.78% of 360,000 active;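 active means inhibition above the mean inhibition across every tested compound plus 3 SD, cut at about 22% in these data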;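 further: 0% = DMSO only wells and the 100% control is not disclosed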
SENP1 inh: blocks the human SENP1 SUMO protease catalytic domain; Q9P0U3; recombinant SENP1 catalytic domain, CyPet-SUMO1-YPet FRET cleavage; inhibition, % at 10 µM; 0.21% of 360,000 active;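 active means inhibition at least 30% at 10 µM, raw YFP signal under a set limit, fluorescence ratio 0.5 to 1.5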;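 further: 0% = enzyme with DMSO and 100% = no enzyme wells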
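Test system: human SENP1 catalytic domain; medium: Tris pH 8 buffer plus EDTA, NaCl, BME, BSA, NP40, catalase; incubation: 50 min reaction at room temperature; technique: FRET, CFP and YFP emission; controls: no-enzyme low control and enzyme-plus-DMSO high control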
B2AR ag: agonists of human beta-2 adrenergic receptor inducing internalization; Am2.2-beta2AR cells, FAP receptor internalization, flow cytometry; 0.43% of 340,000 active; response, % (no concentration beside the values);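 active means response above a set limit, near 3 SD of response in nonfluorescent compounds, cut at about 42% in these data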
Target sequence (P07550 whole entry, looked up): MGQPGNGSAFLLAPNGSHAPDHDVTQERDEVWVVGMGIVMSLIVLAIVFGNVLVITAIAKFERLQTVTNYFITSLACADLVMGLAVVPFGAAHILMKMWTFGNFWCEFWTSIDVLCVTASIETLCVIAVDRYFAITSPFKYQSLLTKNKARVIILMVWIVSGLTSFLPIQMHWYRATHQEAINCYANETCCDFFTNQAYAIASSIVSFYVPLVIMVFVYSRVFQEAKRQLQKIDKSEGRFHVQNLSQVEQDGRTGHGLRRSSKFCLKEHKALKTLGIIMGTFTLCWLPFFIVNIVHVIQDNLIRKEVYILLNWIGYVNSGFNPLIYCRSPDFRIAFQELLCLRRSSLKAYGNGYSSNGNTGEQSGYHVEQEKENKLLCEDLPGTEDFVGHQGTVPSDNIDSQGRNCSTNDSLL
GRK2 aptamer HTS: inhibitors of human GRK2 displacing RNA aptamer | 0.59% of 330,000 active | inhibition of aptamer binding, % at 10 µM | bead flow cytometry, FAM-aptamer displacement from GRK2 | AID 488847 | P25098;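 active means inhibition of aptamer binding above 40%, roughly 3 SD of noise, on plates passing a quality check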;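 further: median bead fluorescence of bound FAM aptamer so fluorescent compounds give negative values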
ABHD5 PLIN5 conf: confirmation of human ABHD5-PLIN5 interaction inhibitors | shares compounds with ABHD5-PLIN5 inh | biochemical ABHD5-PLIN5 interaction, luminescence | inhibition, % at 4 µM | 67% of 2,200 active | AID 651612; in the data active means inhibition above about 23%;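 further: 0% = DMSO vehicle wells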
HNF4 split-luc: active in HNF4 split-luciferase counter-screen for ABHD5-PLIN5 inhibitors | shares compounds with ABHD5-PLIN5 inh | HNF4 dimerization, luminescence, biochemical | inhibition, % at 4 µM | 77% of 2,200 active;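 active means mean inhibition across replicate wells exceeding the computed hit threshold, cut at about 13% in these data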;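 further: light from luciferase halves that rejoin when HNF4 fusion proteins dimerize; 0% = DMSO only wells and the 100% control is not given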
The depositor's hits bear a star; x = not tested or not shown; ! = not confirmed by another sample.

SMILES	NadD inh	ABHD5-PLIN5 inh	SENP1 inh	B2AR ag	GRK2 aptamer HTS	ABHD5 PLIN5 conf	HNF4 split-luc
C=C(CO)CC1CC(O)[C@]2(C)OC3CC4OC5C[C@]6(C)O[C@]7(C)CCC8OC9C[C@]%10(C)OC%11C(C)=CC(=O)OC%11CC%10OC9C[C@@H](C)C8OC7CC6O[C@]5(C)C/C=C\C4OC3CC2O1 (some centres undefined)	-12	-3	1	0	x	x	x
Cc1ccc(S(=O)(=O)N[C@@H](CCCCN)C(=O)CCl)cc1	4	7	-27	-5	0	x	x
CCOC(=O)[C@]12Cc3cc(C)ccc3[C@H]1N(C(C)C)C(=O)c1ccccc12	-6	26*	0	x	x	25*	21*
CC(C)(C)C(=O)N1Cc2cc(N3CCOCC3)ccc2-n2nncc2C1	-7	-5	-1	x	x	x	x
Cc1ccc2nc(-c3ccc(CN4CCC(n5c(=O)[nH]c6ccccc65)CC4)cc3)c(-c3ccccc3)nc2c1	25	3	1	x	x	x	x
O=C1NC(=O)N(c2ccc3c(c2)OCO3)C(=O)/C1=C\c1ccsc1	5	25*	-2	-4	1	66*	56*
CC1=CC2/C=C(\C)CCC(O)C(O)/C=C/C(=O)C23C(=O)NC(CC(C)C)C3C1C (centres undefined)	4	65*	-2	40	0	90*	103*
COC(=O)C1=C(c2cccc(NC(C)=O)c2)C[C@@H]2CC[C@H]1N2C	0	-3	4	-5	5	x	x
N#CCCn1cc(C=C2C(=O)NC(=O)NC2=O)c(-c2ccccc2)n1	7	23*	2	11	0	51*	84*
CCCCn1c(NC(=O)c2ccco2)c(C(=O)OCC)c2nc3ccccc3nc21	15	31*	-21	2	4	41*	62*
Cc1cc(OC(=O)N(C)C)nc(SCc2c(Cl)cccc2Cl)n1	-4	15	0	5	0	x	x
Cc1ccc(C2CC3CCC(C2)N3Cc2ccccc2F)cc1 (centres undefined)	-2	7	4	7	x	x	x
CCOP(=S)(OCC)SCCSCC	-4	-1	1	-1	1	x	x
Cc1ccccc1C(=O)N1Cc2cnnn2-c2ccccc2C1C#N (centres undefined)	9	9	2	-1	x	x	x
COc1cc(C)c(CNCCc2c[nH]c3ccccc23)cc1C	-9	-10	-2	7	0	x	x
C[C@]12CCC3C(CC[C@H]4C[C@@H](O)CC[C@]34C)C1=CC[C@@H]2O (some centres undefined)	3	1	1	x	x	x	x
N#CC(C#N)=NNc1ccc(-n2ccc(C(F)(F)F)n2)cc1	-6	58*	1	27	0	83*	71*
CN(C)c1ccc(/C=C/c2cc[n+](C)c3ccccc23)cc1	1	23*	1	-38	x	31*	30*
O=C1NC(=O)C(CCc2ccncc2)(CCc2ccncc2)C(=O)N1Cc1ccccc1	1	1	1	1	3	x	x
Cc1ccc(N2C(=O)NC(=O)/C(=C/c3cnc(-c4ccccc4)nc3)C2=O)cc1C	7	33*	-2	1	1	87*	73*
Cc1cc(C)c(NC2=NCCS2)cc1C	-2	-4	1	x	x	x	x
CN1CCN(c2ccc(C(F)(F)F)cc2N)CC1	-2	0	1	4	2	x	x
Oc1ccccc1/C=N/NP(=S)(c1ccccc1)c1ccccc1	-7	-5	-1	5	0	x	x
COc1cc(/C=C/[N+](=O)[O-])ccc1O	-1	70*	3	26	5	86*	93*
Fc1cccc(F)c1-c1nc(-c2ccc(Cl)cc2)no1	-9	-2	1	-8	3	x	x
SMILES	NadD inh	ABHD5-PLIN5 inh	SENP1 inh	B2AR ag	GRK2 aptamer HTS	ABHD5 PLIN5 conf	HNF4 split-luc
O=C(O)C1C2c3ccccc3C(O)C1(C(=O)O)c1ccccc12 (centres undefined)	-1	0	2	7	x	x	x
CCOc1ccc(-c2cc(C)[n+](CCc3ccc(OC)c(OC)c3)c(-c3ccc(OCC)cc3)c2)cc1	-3	24*	4	8	0	7	10
COc1ccc(CCNC(=O)c2c(N)n(CCN3CCOCC3)c3nc4ccccc4nc23)cc1OC	-10	25*	-20	7	0	16	3
Cc1cc(C)n(-c2ccc(NN=C(C#N)C#N)cc2)n1	-1	44*	-4	17	0	49*	43*
CCCCC1(CCCC)C(=O)NC(=Nc2cccc(C)c2)NC1=O	0	0	1	18	2	x	x
Cn1c(O)c(/C=N/c2ncccn2)c(=O)n(C)c1=O	-4	40*	2	15	2	8	23*
Nc1c(C(=O)NCc2ccco2)c2nc3ccccc3nc2n1Cc1ccc(F)cc1	10	6	-17	-1	14	x	x
CN1C(=O)C(=Cc2ccc(N3CCCCCC3)cc2)C(=O)N(C)C1=O	2	8	-8	5	x	x	x
COC(=O)c1nc(-c2ccc3c(n2)C(=O)C(N)=C(OC)C3=O)c(N)c(-c2ccc(OC)c(OC)c2O)c1C	8	25*	10	27	20	-16	14*
O=C1NC(=O)C(=Cc2ccc(N3CCN(C(=O)c4ccccc4)CC3)c([N+](=O)[O-])c2)C(=O)N1	11	41*	2	3	3	91*	90*
O=c1nc(/C=C/c2ccc(Cl)cc2Cl)cc(C(F)(F)F)[nH]1	3	36*	-43	10	2	70*	48*
CCOC(=O)CNC(=S)N1CC2C[C@@H](C1)Cn1c2cccc1=O	-1	3	0	-8	0	x	x
CC(C)Sc1nnc(OC(=O)N(C)C)n1-c1ccccc1	-3	-10	3	-2	0	x	x
Cc1c(C=C2C(=O)N(C)C(=O)N(C)C2=O)c(=O)n(-c2ccccc2)n1C	6	36*	1	7	2	12	51*
CC/C(=C(\c1ccccc1)c1ccc(OCCN(C)C)cc1)c1ccccc1	3	38*!	-2	22	0	72*	26*
S=P(Nn1cnnc1)(c1ccccc1)c1ccccc1	-2	30*	3	-7	0	3	3
O=Cc1c(C(=O)O)n(Cc2ccccc2Cl)c2ccccc12	-6	-4	1	2	2	x	x
O=C(NC1CCCCC1)Oc1cc2oc(=O)sc2cc1Cl	-4	69*	-1	5	4	-39	14*
O=C1CC(c2cccnc2)=NN1c1ccc(Cl)cc1Cl	3	23*	3	3	2	0	0
Cc1ccc(N=Cc2c(O)n(C)c(=O)n(C)c2=O)cc1	-6	-2	2	-4	1	x	x
CCc1nnc(NS(=O)(=O)c2ccc(N=Cc3c(O)n(-c4ccc(Cl)cc4)c(=O)[nH]c3=O)cc2)s1	0	30*	4	-27	6	7	16*
